Measured values as given in ChEMBL document CHEMBL5352453, “Hit-to-lead optimization of a 2-aminobenzimidazole series as new candidates for chagas disease” (Eur J Med Chem, 2023).

What was measured:
[1] = tested on: Trypanosoma cruzi; assay: Antitrypanosomal activity against intracellular Trypanosoma cruzi amastigote infected mouse 3T3 cells assessed as reduction in amastigote population measured after 48 hrs
[2] = tested on: Trypanosoma cruzi; assay: Antitrypanosomal activity against intracellular Trypanosoma cruzi amastigote infected primary peritoneal mouse macrophages assessed as reduction in amastigote population measured after 96 hrs; format: functional, organism-based; details: for IC50: 96 h; for IC90: time 96 hrs
Outline: (§1)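 High-content imaging of primary mouse macrophages infected with T. cruzi. Counts both amastigotes per cell and percentage of infected cells. 96 h exposure, with maximal activity scored at 10 µM. IC50 and IC90 against intracellular amastigotes taken from the same 96 h incubation.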

[3] = tested on: Trypanosoma cruzi; assay: Antitrypanosomal activity against intracellular Trypanosoma cruzi amastigote infected primary peritoneal mouse macrophages assessed as reduction in infection rate; format: functional
Outline: as §1

[4] = tested on: Trypanosoma cruzi; assay: Antitrypanosomal activity against intracellular Trypanosoma cruzi amastigote infected primary peritoneal mouse macrophages assessed as reduction in amastigote population; format: functional; set-up: concentration or dose not given beside the values
Outline: as §1

[5] = tested on: Trypanosoma cruzi; assay: Antitrypanosomal activity against Trypanosoma cruzi Tulahuen CL2 amastigotes expressing beta galactosidase infected in human MRC5 cells assessed as reduction in parasite burden using chlorophenol red beta-D-galactopyranoside as substrate and measured after 7 days by spectrophotometric analysis; format: functional, organism-based; details: Tulahuen CL2, MRC5, 168 h
Outline: (§2)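 T. cruzi Tulahuen CL2 β-galactosidase strain grown in MRC-5 cells (MEM, 5% heat-inactivated FCS, 37 °C, 5% CO2). MRC-5 cells (4 x 10^3/well) plus parasites (4 x 10^4/well) exposed 7 days to 4-fold dilutions from 64 µM down; final DMSO <1%. CPRG with Nonidet added, absorbance at 540 nm after 4 h. IC50 calculated against untreated-infected (100%) and non-infected (0%) controls. SI = MRC-5 CC50/IC50.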

[6] = Metabolic stability in CD1 mouse liver microsomes assessed as intrinsic clearance measured upto 60 mins by LC-MS/MS analysis; format: ADME; details: read-out: CLH
Outline: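 CD1 mouse liver microsomes at 0.25 mg/mL, compound at 0.5 µM, pH 7.4, 37 °C, started with NADPH. Sampled at 0, 5, 10, 20, 30 and 60 min and quenched with acetonitrile:methanol containing tolbutamide. Measured by LC-MS/MS; CLint (k × 1000/0.25, µL/min/mg) derived by non-linear regression of % remaining over time.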

[7] = Selectivity index, ratio of CC50 for cytotoxicity against human MRC5 cells to EC50 for Trypanosoma cruzi Tulahuen CL2 amastigotes expressing beta galactosidase infected in human MRC5 cells; format: toxicity, cell-based; details: read-out: Selectivity Index
Outline: as §2

[8] = Drug metabolism in S9 cells assessed as turnover; details: mouse
[9] = Cytotoxicity against rat L6 cells assessed as reduction in cell viability measured after 24 hrs by colorimetric assay; format: toxicity, cell-based
[10] = Passive permeability of the compound at 10 uM at pH 6.5 to 7.4 donor portion/acceptor portion by PAPMA assay; format: ADME; details: not told, read-out: permeability
Outline: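 PAMPA on pre-coated membranes. Donor holds 10 µM compound in PBS pH 6.5; acceptor holds PBS pH 7.4. Incubated 5 h at 37 °C. Donor, acceptor and initial donor samples quenched and quantified by LC-MS/MS to calculate effective permeability (Pe). Run in triplicate.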

[11] = Cytotoxicity against primary peritoneal mouse macrophages assessed as reduction in cell viability measured after 24 hrs by colorimetric assay; format: toxicity, cell-based, Peritoneal macrophage
[12] = Kinetic solubility of the compound at pH 2 PBS buffer measured after 24 hrs shaken by LC-MS/MS analysis; format: physicochemical; details: read-out: Kinetic_solubility
Outline: (§3)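 Compounds from 10 mM DMSO stocks diluted in PBS pH 7.4 or pH 2.0 to 250 µM final, 2.5% DMSO, in duplicate. Shaken 24 ± 1 h at 200 rpm, room temperature, then centrifuged to remove precipitate. Supernatant quantified by LC-MS/MS against per-compound calibration at 1–50 µM.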

[13] = Cytotoxicity against human MRC5 cells assessed as reduction in cell viability measured after 24 hrs by colorimetric assay; format: toxicity, cell-based
[14] = Cytotoxicity against mouse 3T3 cells assessed as reduction in cell viability measured after 24 hrs by colorimetric assay; format: toxicity, cell-based; details: NIH3T3 cells
[15] = Kinetic solubility of the compound at pH 7.4 PBS buffer measured after 24 hrs shaken by LC-MS/MS analysis; format: physicochemical; details: read-out: Kinetic_solubility
Outline: as §3

[16] = Cytotoxicity against human HepG2 cells assessed as reduction in cell viability measured after 24 hrs by colorimetric assay; format: toxicity, cell-based

| Structure (SMILES) | microsomal CLint [6] [µL/min/mg] | IC50 [5] [µM] | selectivity ratio [7] | other results |
| --- | --- | --- | --- | --- |
| CC[C@@H]([C@H](C)O)n1ncn(-c2ccc(N3CCN(c4ccc(OC[C@@H]5CO[C@@](Cn6cncn6)(c6ccc(F)cc6F)C5)cc4)CC3)cc2)c1=O [POSACONAZOLE] |  |  |  | IC50 [1]: 0.002 µM; IC50 [2]: 0.001 µM; IC90 [2]: 0.002 µM; inhibition (INH) [3]: 98%; Activity [4]: 100% |
| N#Cc1ccc2nc(NC(=O)c3ccnc(C(F)(F)F)c3)n(CC(F)(F)F)c2c1 | 27 | 0.28 | > 231 | CC50 at 24 h [9]: 50 µM; Papp at 10 µM [10]: 23 nm/s; IC50 [1]: 1.32 µM; CC50 at 24 h [11]: 4 µM; IC50 [2]: 0.14 µM; IC90 [2]: 0.31 µM; solubility kinetic at 24 h [12]: < 1 µM; CC50 at 24 h [13]: > 64 µM; CC50 at 24 h [14]: > 40 µM; solubility kinetic at 24 h [15]: < 1 µM; inhibition (INH) [3]: 91%; Activity [4]: 98%; CC50 at 24 h [16]: 2.4 µM |
| N#Cc1ccc2nc(NC(=O)c3cc(C(F)(F)F)n[nH]3)n(CC(F)(F)F)c2c1 | 25 | 1.5 | > 42 | CC50 at 24 h [9]: 12 µM; Papp at 10 µM [10]: 20 nm/s; CC50 at 24 h [11]: 25 µM; IC50 [2]: 0.57 µM; IC90 [2]: 0.88 µM; solubility kinetic at 24 h [12]: < 1 µM; CC50 at 24 h [13]: > 64 µM; CC50 at 24 h [14]: > 40 µM; solubility kinetic at 24 h [15]: < 1 µM; inhibition (INH) [3]: 97%; Activity [4]: 99%; CC50 at 24 h [16]: 1.8 µM |
| Cn1nc(C(F)(F)F)cc1C(=O)Nc1nc2ccc(C#N)cc2n1CC(F)(F)F | 28 | 0.23 | 34 | CC50 at 24 h [9]: 19 µM; Papp at 10 µM [10]: 24 nm/s; IC50 [1]: 0.99 µM; CC50 at 24 h [11]: 1 µM; IC50 [2]: 0.19 µM; IC90 [2]: 0.36 µM; solubility kinetic at 24 h [12]: < 1 µM; CC50 at 24 h [13]: 8 µM; CC50 at 24 h [14]: > 40 µM; solubility kinetic at 24 h [15]: < 1 µM; inhibition (INH) [3]: 97%; Activity [4]: 99%; CC50 at 24 h [16]: 1.1 µM |
| Cc1nn[nH]c1C(=O)Nc1nc2ccc(C#N)cc2n1CC(F)(F)F | 141 | 64 | 1 |  |
| N#Cc1ccc2nc(NC(=O)c3cc(C(F)(F)F)n[nH]3)n(CC(F)F)c2c1 | 70 | 0.49 | 11 |  |
| Cn1nccc1C(=O)Nc1nc2ccc(C#N)cc2n1CC(F)(F)F | 20 | 1.6 | 8 |  |
| N#Cc1ccc2nc(NC(=O)c3ccn(C4CC4)n3)n(CC(F)(F)F)c2c1 | 299 | 4.3 | > 15 |  |
| Cn1nccc1C(=O)Nc1nc2cc(CN3CCCC3)ccc2n1CC(F)(F)F | 23 | 8.1 | 2 |  |
| N#Cc1ccc2nc(NC(=O)Cn3cccn3)n(CC(F)(F)F)c2c1 | 36 | 6.6 | 9 |  |
| Cn1nccc1C(=O)Nc1nc2cc(F)cnc2n1CC(F)(F)F | 44 | 0.84 | 3 |  |
| O=C(Cn1ccnc1[N+](=O)[O-])NCc1ccccc1 [BENZNIDAZOLE] |  |  |  | IC50 [1]: 2.57 µM; IC50 [2]: 2.62 µM; IC90 [2]: 12.6 µM; inhibition (INH) [3]: 94%; Activity [4]: 99% |
| Cn1nccc1C(=O)Nc1nc2cccnc2n1CC(C)(C)C | 222 | 2.2 | 20 |  |
| N#Cc1ccc2nc(NC(=O)c3ccc(C(F)(F)F)nc3)n(CC(F)(F)F)c2c1 | 18 | 2.6 | > 25 | CC50 at 24 h [9]: 18 µM; Papp at 10 µM [10]: 54 nm/s; CC50 at 24 h [11]: 8 µM; IC50 [2]: 0.19 µM; IC90 [2]: 0.57 µM; solubility kinetic at 24 h [12]: < 1 µM; CC50 at 24 h [13]: > 64 µM; CC50 at 24 h [14]: > 40 µM; solubility kinetic at 24 h [15]: < 1 µM; inhibition (INH) [3]: 98%; Activity [4]: 99%; CC50 at 24 h [16]: 1.1 µM |
| O=C(Nc1nc2cc(F)cnc2n1CC(F)(F)F)c1ccc(C(F)(F)F)nc1 | 113 | 0.15 | 6 |  |

Second part, led by results:

| microsomal CLint [6] [µL/min/mg] | Structure (SMILES) | IC50 [5] [µM] | selectivity ratio [7] | other results |
| --- | --- | --- | --- | --- |
| 164 | CCCn1c(NC(=O)c2cccnc2)nc2cc(F)ccc21 | 8.2 | > 8 | metabolised [8]: 1.91% |
| 275 | CCCn1c(NC(=O)c2cccnc2)nc2cccnc21 | 4.4 | > 15 |  |
| 160 | O=C(Nc1nc2ccc(F)cc2n1C1CC1)c1cccnc1 | 34 | > 2 |  |
| 23 | CC(C)(O)Cn1c(NC(=O)c2ccc(C(F)(F)F)nc2)nc2ccc(C#N)cc21 | 37 | 1 |  |
| 23 | O=C(Nc1nc2cc(F)ccc2n1C1CCOCC1)c1ccc(C(F)(F)F)nc1 | 35 | > 2 |  |
| 154 | Cn1nccc1C(=O)Nc1nc2ccc(C#N)cc2n1CCF | 8.4 | 2 |  |
| 23 | CS(=O)(=O)c1ccc2c(c1)nc(NC(=O)c1ccnc(C(F)(F)F)c1)n2CC(F)(F)F | 0.55 | 5 |  |
| 66 | CCCn1c(NC(=O)Cc2ccc(F)cc2)nc2ccc(C(=O)NC)cc21 | 34 | 1 |  |
| 467 | CCCn1c(NC(=O)c2cccc(C(F)(F)F)n2)nc2ccc(F)cc21 | 2.3 | > 28 |  |
| 265 | CCCn1c(NC(=O)c2ccccn2)nc2cccnc21 | 8.4 | > 8 |  |
| 131 | CC(C)(C)Cn1c(NC(=O)c2cccnc2)nc2cc(F)c(F)cc21 | 0.8 | > 80 |  |
| 389 | CCCn1c(NC(=O)Cc2cc(F)ccc2F)nc2cc(F)c(F)cc21 | 0.58 | 52 |  |
| 413 | CCCn1c(NC(=O)c2ccccn2)nc2cc(F)ccc21 | 1.1 | 7 | metabolised [8]: 66.2% |
| 446 | CCCn1c(NC(=O)c2cccnc2)nc2cc(F)c(F)cc21 | 2.1 | > 30 |  |
| 226 | CCCn1c(NC(=O)Cc2ccc(Cl)cc2)nc2ccc(C#N)cc21 | 24 | > 3 |  |
| 98 | COCCn1c(NC(=O)c2ccnn2C)nc2ccc(C#N)cc21 | 8.8 | > 7 |  |
